Assay results of several laboratories.
Lines come from different studies, so protocols differ. ≈ marks a conversion by molar mass, not a printed value.

COc1cc(Nc2nccc(-c3cnn4nc(OC)ccc34)n2)cc(C(F)(F)F)c1 — IC50 (SK-MEL3; cell growth or viability, ATP luminescence): 1600 nM
O=C(O)c1cn(C2CC2)c2cc(N3CCNCC3)c(F)cc2c1=O — MIC90 (Haemophilus influenzae; microbial growth): 0.03 µg/mL (≈ 0.0905 µM)
C/C(=N\NC(=O)c1cccc(S(=O)(=O)N2CCN(C)CC2)c1)c1cc(Cl)ccc1O — EC50 (TF-1a; cell growth or viability, resazurin; 96 h): 1260 nM
CCc1ccc(NC(=O)Cc2c[nH]c3ccccc23)cc1 — IC50 (DPPH scavenging): 1920 nM
O=C1O[C@H]([C@@H](O)CO)C(O)=C1O — IC50 (DPPH scavenging): 3.6 µg/mL
O=C(O)c1ccc(CN2CCC(CN[C@@H]3C[C@H]3c3ccccc3)CC2)cc1 — EC50 (TF-1a; cell growth or viability, resazurin; 96 h): 76.4 nM
CC(C)C[C@H](NC(=O)[C@H](Cc1ccccc1)NC(=O)c1cnccn1)B(O)O — IC50 (J82; cell growth or viability, ATP luminescence): 10 nM
O=C(Cc1c[nH]c2ccccc12)Nc1ccc(F)c(F)c1 — IC50 (DPPH scavenging): 1420 nM
CC(=O)Nc1cccc(-n2c(=O)n(C3CC3)c(=O)c3c(Nc4ccc(I)cc4F)n(C)c(=O)c(C)c32)c1 — viability (SW-620; cell growth or viability, resazurin; 1.56 nM, 72 h): 56.3%
CC1(C)S[C@@H]2[C@H](NC(=O)[C@H](N)c3ccccc3)C(=O)N2[C@H]1C(=O)O — MIC90 (Haemophilus influenzae; microbial growth): 128 µg/mL (≈ 366 µM)
COc1ccc2c(c1OC)C(=O)O[C@@H]2[C@H]1c2c(cc3c(c2OC)OCO3)CCN1C — IC50 (FaDu; cell growth or viability; 72 h): 15200 nM
